Measured values gathered from unrelated publications.
Each line is one published result; the experiments were not run side by side.
Target: Beta-1 adrenergic receptor (ADRB1, Homo sapiens, UniProt P08588)
Concentration: 10 µM

For CCN(Cc1ccccc1C(F)(F)F)C(=O)C1CCN(S(=O)(=O)c2ccc3[nH]ncc3c2)CC1, the inhibition was 3% (ligand displacement; radioligand).
O=C(c1ccc(F)cc1)N(Cc1ccccc1)C1CCCCC1 has an inhibition of 4% (cell-free assay).
The inhibition of CCN(CC)c1ccc(C2Nc3ccc(C(=O)c4ccccc4)cc3NC3=C2C(=O)CC(C)(C)C3)cc1 (centres unmarked) is reported as -1% (ligand displacement; radioligand).
With Oc1cccc(Nc2nc(-c3ccc(F)cc3F)cs2)c1 the inhibition was -36.5% (cell-free assay).
NS(=O)(=O)c1cc(NC(=O)C2(c3ccccc3Cl)CC2)ccc1Oc1cccc(Cl)c1 has an inhibition of -3.09% (cell-free assay).
O=C(Nc1ccc(S(=O)(=O)N2CCC(Cl)CC2)cc1)c1ccc([N+](=O)[O-])o1 gave an inhibition of 1% (ligand displacement; radioligand).
N#Cc1cc(Cn2c(N3CCCC3)nc3ccccc32)ccc1F has an inhibition of -9.19% (ligand displacement).
Ic1cccc2cnccc12 gave an inhibition of 2% (ligand displacement; radioligand).
The inhibition of C[C@H](c1ccc(F)cc1)N(Cc1ccc(Cl)c(C(=O)O)c1)C(=O)c1cnc2ccccc2c1 is reported as -0.35% (cell-free assay).
CCCNc1nc2ccccc2n1Cc1ccc(Cl)cc1 gave an inhibition of 19.5% (ligand displacement).
O=C1N=C(N2CCCCN2)S/C1=C\c1ccc(F)cc1O gave an inhibition of < 10% (ligand displacement; radioligand).
